Screening data: PubChem BioAssay, Sanford-Burnham Center for Chemical Genomics
Sampled rows, rich in hits. Any-hit rate of the full collection: about 4.4%.
SENP1 FRET inh: SENP1 (human) catalytic domain inhibition; Q9P0U3; recombinant SENP1 catalytic domain, CyPet-SUMO1-YPet FRET cleavage; inhibition, % at 10 µM; 360,000 tested, 0.21% active;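 active = inhibition at least 30% at 10 µM, raw YFP signal under a set limit, fluorescence ratio 0.5 to 1.5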;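 also: 0% = enzyme with DMSO and 100% = no enzyme wells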
Target sequence (Q9P0U3 419-644 limits assumed): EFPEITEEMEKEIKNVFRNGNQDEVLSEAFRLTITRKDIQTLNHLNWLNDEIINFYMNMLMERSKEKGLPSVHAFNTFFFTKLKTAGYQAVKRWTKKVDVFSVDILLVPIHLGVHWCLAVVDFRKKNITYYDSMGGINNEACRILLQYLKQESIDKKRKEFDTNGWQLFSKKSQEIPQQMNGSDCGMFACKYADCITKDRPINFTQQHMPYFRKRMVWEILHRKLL
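Assay system: hSENP1 catalytic domain, recombinant. Amount: SENP1 enzyme, 20 pM final. Schedule: 50 min reaction, RT, dark. Technique: FRET, CFP and YFP emission. Control set: no-enzyme wells low, DMSO-plus-enzyme wells high control.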
EBI2 antag: EBI2 (human) antagonism. P32249. EBI2 beta-arrestin recruitment, luminescence, 7a,25-OHC stimulated. inhibition, % at 5 µM. 360,000 tested, 0.81% active; in the data active = inhibition above about 38%;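 also: enzyme fragment complementation signal reports receptor beta-arrestin coupling in cells; 0% = agonist plus DMSO wells and 100% = wells without agonist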
Target sequence (P32249 whole entry, looked up, the tested form may be a part): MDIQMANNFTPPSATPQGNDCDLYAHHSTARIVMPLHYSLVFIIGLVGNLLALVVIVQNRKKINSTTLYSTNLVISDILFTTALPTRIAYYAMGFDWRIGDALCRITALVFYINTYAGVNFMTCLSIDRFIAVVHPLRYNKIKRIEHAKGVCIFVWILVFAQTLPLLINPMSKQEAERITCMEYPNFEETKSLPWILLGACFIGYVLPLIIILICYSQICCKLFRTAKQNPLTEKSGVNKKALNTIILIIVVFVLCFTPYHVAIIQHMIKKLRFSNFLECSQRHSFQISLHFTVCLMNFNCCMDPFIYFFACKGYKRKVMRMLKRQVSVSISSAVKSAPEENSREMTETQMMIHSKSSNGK
GRIN3A LBD mod: modulators (binders) of human NR3A ligand-binding domain; NR3A LBD differential scanning fluorimetry, Tm shift; 0% = protein alone, 100% = glycine-bound protein; Tm shift relative to glycine control, % at 25 µM; 340,000 tested, 2.5% active; AID 1259313;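 active = melting temperature shift of at least 10% of the positive control shift, at one fixed dose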
MPTP inh: blocks calcium-induced mitochondrial swelling. isolated mouse mitochondria, Ca2+ swelling absorbance, 30 min. inhibition, % at 10 µM. 360,000 tested, 1.4% active;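 active = inhibition of 50% or more, scaled per plate between neutral and stimulator controls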;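 also: 0% = DMSO wells given calcium and 100% = 1 mM EGTA wells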
Rh123 counter: Rhodamine 123 counter-screen of mitochondrial pore hits; shares compounds with MPTP inh; isolated mitochondria, membrane potential, Rhodamine 123 fluorescence; inhibition, % at 10 µM; 5,000 tested, 78% active; AID 624504; in the data active = inhibition above about 22%;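 also: 0% = DMSO vehicle and 100% = positive control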
MPTP abs DR: dose response confirmation of mitochondrial permeability transition pore inhibitors; 780 tested, 58% active; IC50, µM; shares compounds with MPTP inh; isolated mitochondria swelling, absorbance; in the data active = IC50 below about 20 µM
MPTP counter DR: counter-screen for mitochondrial permeability transition pore inhibitors, dose response. 780 tested, 49% active. IC50, µM. isolated mitochondria counterscreen, fluorescence read-out. shares compounds with MPTP inh. AID 651564; in the data active = IC50 below about 80 µM
* hit, by the source's call; i = inactive; . = no result given.

SMILES	SENP1 FRET inh	EBI2 antag	GRIN3A LBD mod	MPTP inh	Rh123 counter	others
Clc1ccc(Oc2nnnn2-c2ccccc2)cc1	2	-4	-3	-2	.
CCCCOc1ccc(Br)cc1/C(C)=N/NC1=NCCN1	0	-19	-1	67*	92*
COc1ccc(Cc2n[nH]c(=S)n2NC(=O)Nc2ccc(Cl)c(Cl)c2)cc1	4	12	15*	92*	90*
O=C(COc1coc(CN2CCc3ccccc32)cc1=O)Nc1ccccc1	-1	0	1	0	.
C/C(=N\NC(=O)c1nc2ccccn2c1C)c1cc2ccccc2o1	0	-1	-3	1	.
O=C(Nc1ccc([N+](=O)[O-])cc1)Nc1ccc2c(c1)OCCO2	0	10	21*	95*	90*
O=C(CC1Sc2ccccc2NC1=O)Nc1ccccc1[N+](=O)[O-] (stereo not drawn)	3	-3	-1	0	.
CN(C)CCC(=O)c1ccc(Cl)cc1	1	-5	-2	99*	5	MPTP abs DR=10*;MPTP counter DR=>80
Cc1c(C(C)C)c(=O)n(-c2ccc(S(=O)(=O)NCc3ccccc3)cc2)n1C	2	-4	2	96*	83*
COc1ccccc1C(=O)NCCC(=O)N1CCN(C(C)=O)CC1	1	-7	1	0	.
FC(F)Oc1ccc(NC(=S)NCC2COc3ccccc3O2)cc1 (stereo not drawn)	0	-5	0	85*	98*
O=C(CSc1ncnc2c1cnn2-c1ccccc1)Nc1ccccc1	0	-1	-1	80*	43*
COc1ccc(N2CCN(C(c3ccccc3OC)c3nnnn3C3CCCC3)CC2)cc1 (stereo not drawn)	1	6	-6	0	.
CCCN(CCC)Cc1c(C(=O)N/N=C/c2ccco2)nnn1-c1nonc1N	2	11	-2	-1	.
O=C(Cc1ccc([N+](=O)[O-])cc1)Nc1cccc(C(F)(F)F)c1	2	3	-1	81*	82*
Nc1ccc(S(=O)(=O)Nc2ccc(Cl)nn2)cc1	3	7	2	1	.
Nc1nc(N2CCN(C/C=C/c3ccccc3)CC2)nc2ccccc12	2	10	-2	63*	-6	MPTP abs DR=i;MPTP counter DR=59*
O=C(NC(=S)Nc1cccc(C(F)(F)F)c1)c1ccc2nonc2c1	2	1	9	73*	81*
CCOc1cc(/C=C(/C#N)c2nc3ccccc3[nH]2)ccc1Oc1ccc([N+](=O)[O-])cn1	-25	19	7	83*	45*
O=C(NCC1CCCO1)c1ccccc1NS(=O)(=O)c1ccc(F)cc1 (stereo not drawn)	3	9	3	0	.
COc1ccccc1NC(=O)Nc1ccc(-n2ccc(C(F)(F)F)n2)cc1	0	-7	4	28	.
COc1ccccc1NC(=O)N(C)C[C@H]1OCc2cnnn2CCCC(=O)N([C@H](C)CO)C[C@H]1C	0	3	.	-1	.
CCN(CC)c1ccc(/C=C/c2ccc3ccc(OC)cc3[n+]2CC)cc1	23	17	-4	64*	63*
Cc1ccc(N2C(=O)c3ccccc3C2C(=O)c2cc(C)ccc2O)cc1 (stereo not drawn)	-9	-17	1	67*	71*
CCOC(=O)C1(Cc2cccc(OC)c2)CCN(Cc2ccc(C)s2)CC1	-2	-1	-1	97*	85*
SMILES	SENP1 FRET inh	EBI2 antag	GRIN3A LBD mod	MPTP inh	Rh123 counter	others
O=c1[nH]c(SCc2ccccc2F)nc2ccccc12	-3	4	-1	1	.
O=C(Cc1ccc(Nc2nc3ccc(Br)cc3[nH]2)cc1)NCCc1cccs1	-9	22	8	6	.
COc1ccc(-c2nc(N3CCN(C)CC3)sc2-c2ccc(OC)cc2)cc1	0	5	-2	74*	-18	MPTP abs DR=i;MPTP counter DR=>80
CC(=O)N/C(=C\c1ccccc1)C(=O)NCC(=O)O	1	-7	0	2	.
O=C(NC1CCCCCC1)C1CCCN(c2ncccn2)C1 (stereo not drawn)	2	3	-2	3	.
CSCCC(C(=O)NCc1ccccc1)n1c(Cc2cc(F)cc(F)c2)nc2ccccc21 (stereo not drawn)	1	9	.	2	.
CCN(CC(=O)N1CCC(C)CC1)S(=O)(=O)c1ccc(C)cc1	1	2	-1	1	.
O=C(Cc1csc(N2CCOCC2)n1)N/N=C/c1ccc(Cl)cc1Cl	1	14	-1	1	.
CC(CCCC(C)(C)O)NC(=O)c1cc(COc2ccc3ncccc3c2)on1 (stereo not drawn)	0	-1	1	92*	79*
Oc1c(Cl)cc(Cl)cc1/C=N/NC(=S)NC1CC2C=CC1C2 (stereo not drawn)	-32	2	12*	89*	62*
O=C(O)c1cc(-c2ccccc2)n[nH]1	1	-13	-1	0	.
C=CCn1c(-c2ccc(S(=O)(=O)N3CCOCC3)cc2)csc1=Nc1ccccc1	-1	15	-1	58*	100*
Cc1c(Cc2ccccc2)c(=O)n2c([nH]c3ccccc32)c1C#N	-3	-3	1	84*	74*
Cc1ccc2c(O)c(C)c(=O)[nH]c2n1	-1	7	-1	-2	.
O=C(COC(=O)/C=C/c1ccc([N+](=O)[O-])cc1)NC(c1ccccc1)c1ccccc1	2	33	-1	0	.
N#CC(=C1C=C(Br)C(=NO)C=C1Cl)c1ccc(Cl)cc1	4	3	.	83*	85*
CCN(CC)c1cccc(OC(=O)c2cccnc2Cl)c1	3	-10	2	5	.
CN(C)CCNC(=O)Nc1ccc(Cl)c(Cl)c1	2	-6	-2	71*	94*
COc1ccc(CNC(=O)Nc2nc(C(N)Cc3ccc(Cl)cc3)cs2)cc1 (stereo not drawn)	-4	0	.	4	.
N=c1n(N)c2ccccc2n1CC(=O)c1ccc(Br)cc1	4	7	-3	0	.
Cc1ccccc1-c1nc(CN2CCC(C(=O)NC3CCN(Cc4ccccc4)CC3)CC2)c(C)o1	-2	-6	5	68*	-8	MPTP abs DR=i;MPTP counter DR=75*
FCCCOc1ccc(/C=N/OCc2c(Cl)cccc2Cl)cc1	1	35	6	0	.
COc1ccc(N2CCN(CCOc3ccc4c(C)cc(=O)oc4c3)CC2)cc1	0	-12	4	1	.
COc1ccc(CC(=O)NCc2ccccc2)cc1	1	1	-1	0	.
CCCCCC/C(C)=C1/SC(=S)NC1=O	8	13	-12	83*	75*
CCOC(=O)C1=C(CC)Nc2ccccc2N/C1=N\S(=O)(=O)c1cc(Br)ccc1Br	-1	-6	-5	66*	82*
Cc1ccc2c(c1)C1CN(C)CCC1N2C(=O)Nc1ccc(Cl)cc1 (stereo not drawn)	-1	0	3	87*	94*
CCCC[C@@H](CNC)NC[C@H](NCCCCC1CCCCC1)C(C)C	2	4	1	90*	-23	MPTP abs DR=6.8*;MPTP counter DR=>80
